The list is not random: actives were taken first. Their share in the collection is about 2.6%.
MT stabilizer – microtubule stabilizers in HeLa cells, primary screen, imaging, high-content imaging | HeLa tubulin immunostaining HCS, 24 h; share of cells brighter than vehicle mean+2SD | % tubulin-high responders, % at 10 µM | actives 0.83% (n = 200,000);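 active means plate Z-score above 3 for both tubulin-high and condensed-nucleus cell shares, with cell loss under 80%, at 10 µM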;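 further: anti alpha tubulin signal scored within the nucleus-defined area of each cell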
NPY2 pot ag – NPY-Y2 potentiators or agonists, primary screen, cell-based. cells expressing NPY-Y2, potentiator/agonist read-out. activation, % at 3.6 µM. actives 0.45% (n = 220,000). Neuropeptide Y receptor type 2 (Homo sapiens), P49146. AID 1359, 2008; in the data active means activation above about 27%;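 further: cells stimulated with NPY near EC25 plus isoproterenol at EC100; 0% = vehicle plus submaximal agonist and 100% = vehicle plus saturating agonist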
Target sequence (P49146 whole entry, looked up): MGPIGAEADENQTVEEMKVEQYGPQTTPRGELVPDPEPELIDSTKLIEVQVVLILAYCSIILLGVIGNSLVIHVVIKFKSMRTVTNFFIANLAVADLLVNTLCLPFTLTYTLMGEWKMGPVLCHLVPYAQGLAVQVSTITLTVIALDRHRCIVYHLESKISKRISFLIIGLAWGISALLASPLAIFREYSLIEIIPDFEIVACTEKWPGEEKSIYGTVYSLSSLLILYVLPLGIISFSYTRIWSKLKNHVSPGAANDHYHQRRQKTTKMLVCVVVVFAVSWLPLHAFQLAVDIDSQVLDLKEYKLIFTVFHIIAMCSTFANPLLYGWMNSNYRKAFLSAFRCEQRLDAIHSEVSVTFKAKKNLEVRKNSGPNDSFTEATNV
NPY-Y1 antag – NPY-Y1 receptor antagonists, primary screen, cell-based; actives 1% (n = 200,000); Neuropeptide Y receptor type 1 (Homo sapiens), P25929; inhibition, % at 3.6 µM; HEK293-CNG Y1 cells, membrane potential fluorescence; NPY at EC95, then isoproterenol;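 active means inhibition above the campaign mean inhibition of all tested compounds plus 3 SD, cut at about 20% in these data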;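 further: 0% = DMSO wells given NPY plus isoproterenol and 100% = isoproterenol alone without NPY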
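Assay system: HEK293 cells with Y1 receptor plus CNG channel | Probe or stimulus: NPY (25 nM), isoproterenol (1 µM), Ro 20-1724 (25 µM) | Timing: Compound incubation 1 h at room temperature, readout 45 min post-stimulation | Measured by: Membrane-potential fluorescent dye readout | Benchmarks: High control isoproterenol alone, low control NPY with isoproterenol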
b-catenin transl – modulators of beta-catenin nuclear translocation, primary screen, imaging, HeLa cells, immunofluorescence, high-content | nuclear translocation activity, % at 5 µM | actives 0.3% (n = 190,000);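 active means nuclear translocation activity above 50% at 5 µM, with a well cell count of 50 or more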;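 further: per-cell ratio of nuclear to cytoplasmic median beta-catenin stain intensity; plate controls were DMSO negative control for no effect and GSK-3 inhibitor IX positive control for full effect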
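Test system: HeLa cells, endogenous beta-catenin; Compound: single 5 µM dose plus 0.02–20 µM confirmation series; Times: compound exposure 24 h at 37°C; Signal: fluorescence imaging of beta-catenin antibody stain plus DAPI; Read-out: % activation, nuclear-to-cytoplasmic median beta-catenin signal ratio per cell.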
NPY1 pot ag – NPY-Y1 receptor potentiators or agonists, primary screen, cell-based; Neuropeptide Y receptor type 1 (Homo sapiens), P25929; NPY-Y1 expressing cells, potentiator/agonist activation; activation, % at 3.6 µM; actives 0.37% (n = 220,000); in the data active means activation above about 33%, passing the limit was not always enough;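 further: cells stimulated with NPY at EC10 then isoproterenol at EC100; 0% = low agonist plus stimulus and 100% = saturating agonist plus stimulus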
NPY-Y2 antag – NPY-Y2 receptor antagonists, primary screen, cell-based. inhibition, % at 2.7 µM. Neuropeptide Y receptor type 2 (Homo sapiens), P49146. NPY-Y2 expressing cells, antagonist mode. actives 0.99% (n = 140,000); in the data active means inhibition above about 17%;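 further: 0% = vehicle with agonist challenge and 100% = reference antagonist with challenge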
* marks the source's active call; other numbers are inactive results.

For CCCN1CCN(CCCNC(=O)CCn2nc(-c3ccccc3)ccc2=O)CC1 the results were MT stabilizer 2, NPY2 pot ag -11, NPY-Y1 antag 2, b-catenin transl 0 and NPY1 pot ag 1.
C/C(=C\C(=O)c1ccc(F)cc1)NCc1ccc2c(c1)OCO2 was read as MT stabilizer 3, NPY2 pot ag -2, NPY-Y1 antag 13, b-catenin transl 3, NPY1 pot ag -25 and NPY-Y2 antag 6.
Screening CCN(CC(=O)Nc1ccc(OC)c(Cl)c1)CC(=O)NC(C)C returned MT stabilizer 1, NPY2 pot ag 0, NPY-Y1 antag 13, b-catenin transl -1 and NPY1 pot ag -2.
COc1ccc(OC)c(NC(=O)CN(c2ccc(C(C)C)cc2)S(=O)(=O)c2c(C)noc2C)c1 was read as MT stabilizer 4, NPY2 pot ag -16, NPY-Y1 antag 8, NPY1 pot ag -20 and NPY-Y2 antag 11.
CC(C)c1[nH]nc2c1C(c1cccc(OC(=O)N3CCOCC3)c1)C(C#N)=C(N)O2 (centres undefined) was read as MT stabilizer 4, NPY2 pot ag 0, NPY-Y1 antag 131*, NPY1 pot ag -31 and NPY-Y2 antag 20*.
`CCOCCCNC(=O)C(c1ccc(Cl)cc1)N1CCC2(CC1)OCCO2` (centres undefined) gave MT stabilizer 4, NPY2 pot ag 36*, NPY-Y1 antag 4, b-catenin transl -1, NPY1 pot ag 32* and NPY-Y2 antag 7.
For CCOc1cc(C2CC(=O)c3c(ccc4ccccc34)N2)ccc1O (centres undefined) the results were MT stabilizer 4, NPY2 pot ag 3, NPY-Y1 antag 4, b-catenin transl -3, NPY1 pot ag 12 and NPY-Y2 antag 3.
Screening COc1ccc(NC(=O)C2=C(C)C(=O)OC23CCC(C)CC3)cc1Cl (centres undefined) returned MT stabilizer 1, NPY2 pot ag 58*, NPY-Y1 antag -6, NPY1 pot ag 48* and NPY-Y2 antag -1.
Screening CC1Cc2ccccc2N1C(=O)COC(=O)c1ccc(Br)o1 (centres undefined) returned MT stabilizer 2, NPY2 pot ag 0, NPY-Y1 antag -3, b-catenin transl -5 and NPY1 pot ag -1.
Screening O=C(O)CCc1ccc(-c2ccccc2)n1Cc1ccco1 returned MT stabilizer 2, NPY2 pot ag -11, NPY-Y1 antag 10, NPY1 pot ag 9 and NPY-Y2 antag 5.
O=C(COC(=O)/C=C/c1cccc(F)c1)Nc1ccccc1-c1ccccc1 was read as MT stabilizer 1, NPY2 pot ag 6, NPY-Y1 antag 9, b-catenin transl -5, NPY1 pot ag 16 and NPY-Y2 antag 16.
For CCOC(=O)c1cnc2ccc(OCC)cc2c1N1CCN(c2ccccc2OC)CC1 the results were MT stabilizer 1, NPY2 pot ag -13, NPY-Y1 antag 9, NPY1 pot ag -51 and NPY-Y2 antag 5.
Cc1ccc(-c2cc(=O)c3cc(Cl)ccc3[nH]2)cc1 was read as MT stabilizer 4, NPY2 pot ag -3, NPY-Y1 antag -4, b-catenin transl 0 and NPY1 pot ag 10.
O=C(CSc1n[nH]c(-c2ccccc2O)n1)N1CCCc2ccccc21 was read as MT stabilizer 48*, NPY2 pot ag -3, NPY-Y1 antag 1, b-catenin transl -1, NPY1 pot ag -10 and NPY-Y2 antag 5.
O=C(COc1ccc(S(=O)(=O)N2CCOCC2)cc1)Nc1ccc(Cl)c(C(F)(F)F)c1 was read as MT stabilizer 32*, NPY2 pot ag 9, NPY-Y1 antag -5, b-catenin transl 2, NPY1 pot ag -11 and NPY-Y2 antag 2.
Screening COc1ccccc1-c1nnc2sc(-c3cc4ccccc4o3)nn12 returned MT stabilizer 44, NPY2 pot ag -3, NPY-Y1 antag 8, b-catenin transl 94*, NPY1 pot ag -13 and NPY-Y2 antag 5.
Screening COc1ccc(-c2nc3ccc(N4CCCC4)cc3c(=O)[nH]2)cc1OC returned MT stabilizer 15*, NPY2 pot ag -15, NPY-Y1 antag -5, b-catenin transl -1, NPY1 pot ag -5 and NPY-Y2 antag -1.
CCc1nc(N2CCN(C(=O)c3ccco3)CC2)c2oc3ccccc3c2n1 was read as MT stabilizer 27*, NPY2 pot ag -13, NPY-Y1 antag 13, b-catenin transl 14, NPY1 pot ag -51 and NPY-Y2 antag 11.
C=CCc1ccccc1OCC(CN1CCCCC1)OC(C)=O (centres undefined) was read as MT stabilizer 6, NPY2 pot ag 104*, NPY-Y1 antag -17, b-catenin transl -3, NPY1 pot ag 112* and NPY-Y2 antag 3.
Screening CC1=NNC(=O)C1C(c1ccccc1)C1C(=O)NN=C1C (centres undefined) returned MT stabilizer 2, NPY2 pot ag 9, NPY-Y1 antag -1, b-catenin transl 0 and NPY1 pot ag 5.
For Cc1ccc2nc(NC(=O)c3cc(-c4ccco4)nc4ccccc34)sc2c1 the results were MT stabilizer 9, NPY2 pot ag -121, NPY-Y1 antag 54*, b-catenin transl 2, NPY1 pot ag -146 and NPY-Y2 antag 56*.
COc1ccc(C=O)cc1CSc1nnc(COc2cccc3cccnc23)o1 was read as MT stabilizer 3, NPY2 pot ag -13, NPY-Y1 antag 4, b-catenin transl 1, NPY1 pot ag -6 and NPY-Y2 antag 6.
c1ccc(Nc2c3c(nc4ccccc24)CCC3)cc1 was read as MT stabilizer 1, NPY2 pot ag -37, NPY-Y1 antag 20*, b-catenin transl 0 and NPY1 pot ag -41.
Screening O=C(OCCN1C(=O)c2cccc3c(N4CCOCC4)ccc(c23)C1=O)c1ccccc1Cl returned MT stabilizer 14*, NPY2 pot ag 10, NPY-Y1 antag 57*, NPY1 pot ag -39 and NPY-Y2 antag 24*.
Screening Cn1ccnc1SCC(=O)c1cc2ccccc2o1 returned MT stabilizer 4, NPY2 pot ag 4, NPY-Y1 antag 0, b-catenin transl 0, NPY1 pot ag -12 and NPY-Y2 antag 3.
O=C(/C=C/c1ccco1)NC(=S)Nc1cc(-c2nc3ccccc3s2)ccc1Cl was read as MT stabilizer 3, NPY2 pot ag 4, NPY-Y1 antag -2, b-catenin transl 0, NPY1 pot ag -7 and NPY-Y2 antag 2.
For Cc1cc(C)c(C(=O)Nc2ccc(Br)c(C(F)(F)F)c2)c(C)c1 the results were MT stabilizer 3, NPY2 pot ag -20, NPY-Y1 antag 28*, NPY1 pot ag -34 and NPY-Y2 antag 30*.
For Cc1cc(C)[n+](-c2ccc(Oc3ccccc3)c(S(=O)(=O)[O-])c2)[nH]1 the results were NPY2 pot ag -29, b-catenin transl 0 and NPY1 pot ag -10.

Screening results deposited in PubChem by several laboratories.
